From ChEMBL document CHEMBL1143528, “Kinesin spindle protein (KSP) inhibitors. Part 1: The discovery of 3,5-diaryl-4,5-dihydropyrazoles as potent and selective inhibitors of the mitotic kinesin KSP” (Bioorg Med Chem Lett, 2005) come the findings set out here.

Some results are limits rather than exact numbers.

The target in one assay is T1, Caspase-3 (Homo sapiens, UniProt P42574).
T1 sequence (P42574 whole entry): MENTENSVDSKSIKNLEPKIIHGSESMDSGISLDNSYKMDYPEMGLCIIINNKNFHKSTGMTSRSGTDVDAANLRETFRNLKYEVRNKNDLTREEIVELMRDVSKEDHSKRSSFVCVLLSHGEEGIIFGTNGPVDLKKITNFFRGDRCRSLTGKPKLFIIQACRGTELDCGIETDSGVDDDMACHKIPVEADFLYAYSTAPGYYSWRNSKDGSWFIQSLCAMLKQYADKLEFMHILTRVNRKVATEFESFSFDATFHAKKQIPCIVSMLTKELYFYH
Kind of assay: Inhibitory concentration towards caspase-3 induction in human A2780 ovarian carcinoma cells. It is filed as functional, cell-based. In a few lines: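 A2780 human ovarian carcinoma cells were treated with compound. Caspase-3 activation, used as an apoptosis marker, was then measured in cell lysates with a fluorescent kit that reads release of the AFC fluorophore from DEVD-AFC substrate. The value is a concentration giving 50% of caspase-3 induction.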
As to `CC(=O)N1N=C(c2cc(F)ccc2F)C[C@H]1c1cccc(O)c1`, half-maximal inhibition (IC50) required 15 nM.

The target of a further assay is T2, Kinesin-like protein KIF11 (Homo sapiens, UniProt P52732).
T2 sequence (P52732 whole entry): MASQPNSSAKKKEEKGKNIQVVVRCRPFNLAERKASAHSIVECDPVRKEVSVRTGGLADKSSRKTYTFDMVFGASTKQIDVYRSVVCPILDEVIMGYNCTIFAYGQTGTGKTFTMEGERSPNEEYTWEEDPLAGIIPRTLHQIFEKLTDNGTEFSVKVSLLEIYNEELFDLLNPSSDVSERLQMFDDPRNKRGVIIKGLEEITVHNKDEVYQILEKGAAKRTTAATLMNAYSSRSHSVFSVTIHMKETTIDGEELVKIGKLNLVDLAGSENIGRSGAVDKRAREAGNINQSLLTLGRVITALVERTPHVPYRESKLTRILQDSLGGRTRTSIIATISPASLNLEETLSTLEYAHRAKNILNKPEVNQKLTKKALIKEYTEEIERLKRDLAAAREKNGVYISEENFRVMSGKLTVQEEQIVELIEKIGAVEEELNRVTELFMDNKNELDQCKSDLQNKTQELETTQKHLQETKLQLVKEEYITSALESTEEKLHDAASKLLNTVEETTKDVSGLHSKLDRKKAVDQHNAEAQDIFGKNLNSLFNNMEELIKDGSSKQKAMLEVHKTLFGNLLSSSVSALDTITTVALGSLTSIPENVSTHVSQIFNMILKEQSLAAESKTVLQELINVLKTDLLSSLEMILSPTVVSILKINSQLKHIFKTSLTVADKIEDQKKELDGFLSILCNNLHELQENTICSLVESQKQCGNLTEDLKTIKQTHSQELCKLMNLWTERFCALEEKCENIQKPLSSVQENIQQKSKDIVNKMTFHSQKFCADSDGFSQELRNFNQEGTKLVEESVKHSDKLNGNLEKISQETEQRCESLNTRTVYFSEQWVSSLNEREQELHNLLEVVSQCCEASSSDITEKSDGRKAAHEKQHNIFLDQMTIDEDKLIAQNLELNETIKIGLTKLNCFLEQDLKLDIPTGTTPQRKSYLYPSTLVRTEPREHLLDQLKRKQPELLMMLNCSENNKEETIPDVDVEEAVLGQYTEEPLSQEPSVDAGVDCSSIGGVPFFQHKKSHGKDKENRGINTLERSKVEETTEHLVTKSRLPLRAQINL
Kind of assay: In vitro inhibitory concentration towards kinesin spindle protein activity of ATP hydrolysis in the presence of microtubules measured by ATPase assay (n=3).
On to `COc1ccccc1C1=NN(C(C)=O)C(c2ccccc2)C1` (configuration not stated), for which the IC50 (as a rule, the concentration at which inhibition is half-maximal) was over 50 µM.
On the same count and under the same terms, for `CC(=O)N1N=C(c2cc(F)cc(F)c2)CC1c1ccccc1` (configuration not stated) the value was over 5 µM; for `CC(=O)N1N=C(c2cccc(Cl)c2)CC1c1ccccc1` (configuration not stated), 9.8 µM.
As for `NCCCC(=O)N1N=C(c2ccccc2Cl)CC1c1cccc(O)c1` (configuration not stated), the IC50 worked out at 6 µM.
On the same count and under the same terms, for `CN(C)C(=O)N1N=C(c2cc(F)ccc2F)CC1c1ccccc1` (configuration not stated) the value was 0.084 µM; for `CCOC(=O)C1=C(C)NC(=S)N[C@H]1c1cccc(O)c1` [S-MENASTROL], 10 µM.
The same measure, in the same setting: to `CC(=O)N1N=C(c2cc(F)ccc2F)CC1c1ccccc1` (configuration not stated) belongs 0.094 µM; to `CC(=O)N1N=C(c2ccccc2)CC1c1cccc(O)c1` (configuration not stated), 6.9 µM; to `CC(=O)N1N=C(c2ccccc2)CC1c1ccccc1` (configuration not stated), over 50 µM.
The same measure, in the same setting: for `CC(C)C(=O)N1N=C(c2ccccc2Cl)CC1c1cccc(O)c1` (configuration not stated) the value was 1.1 µM; for `CC(=O)N1N=C(c2cccc(F)c2F)CC1c1ccccc1` (configuration not stated), 12.7 µM; for `CCC(=O)N1N=C(c2ccccc2Cl)CC1c1cccc(O)c1` (configuration not stated), 1.2 µM.
As to `CC(=O)N1N=C(c2ccc(Cl)cc2)CC1c1ccccc1` (configuration not stated), the IC50 was over 50 µM.
For the molecule `CS(=O)(=O)N1N=C(c2cc(F)ccc2F)CC1c1ccccc1` (configuration not stated), the IC50 was 1.8 µM.
In the case of `CC(C)(C)C(=O)N1N=C(c2ccccc2Cl)CC1c1cccc(O)c1` (configuration not stated), the IC50 was determined as 0.46 µM.
The same measure, in the same setting: for `CC(=O)N1N=C(c2cc(F)ccc2F)CC1c1cccs1` (configuration not stated) the value was 1.8 µM; for `CC(=O)N1N=C(c2ccccc2Br)CC1c1ccccc1` (configuration not stated), 23.3 µM.
Same read-out and setting: to `CC(=O)N1N=C(c2ccccc2Cl)CC1c1ccccc1` (configuration not stated) belongs 3.6 µM.
Same read-out and setting: to `CC(=O)N1N=C(c2cc(F)ccc2F)C[C@H]1c1cccc(O)c1` belongs 0.026 µM; to `CC(=O)N1N=C(c2ccccc2F)CC1c1ccccc1` (configuration not stated), 3.6 µM; to `CC(=O)N1N=C(c2ccc(Cl)cc2Cl)CC1c1ccccc1` (configuration not stated), 37.6 µM.
For `CNC(=O)N1N=C(c2cc(F)ccc2F)CC1c1ccccc1` (configuration not stated), the IC50 came to 3.1 µM.
In the case of `CC(=S)N1N=C(c2cc(F)ccc2F)CC1c1ccccc1` (configuration not stated), the IC50 was determined as 0.25 µM.
In the case of `CC(=O)N1N=C(c2c(F)cccc2F)CC1c1ccccc1` (configuration not stated), the half-inhibitory concentration (IC50) is 10.9 µM.
The same measure, in the same setting: for `CC(=O)N1N=C(c2ccccc2C(F)(F)F)CC1c1ccccc1` (configuration not stated) the value was over 50 µM; for `CN1N=C(c2ccccc2Cl)CC1c1cccc(O)c1` (configuration not stated), over 50 µM; for `CC(=O)N1N=C(c2ccccc2Cl)CC1c1cccc(O)c1` (configuration not stated), 0.45 µM.
The same measure, in the same setting: for `O=C(c1ccccc1)N1N=C(c2ccccc2Cl)CC1c1cccc(O)c1` (configuration not stated) the value was 13.5 µM.
Still for that read-out and setting: for `CC(=O)N1N=C(c2cc(F)ccc2F)CC1c1cccc(O)c1` (configuration not stated) the value was 0.051 µM.
On to `COC(=O)N1N=C(c2ccccc2Cl)CC1c1cccc(O)c1` (configuration not stated), for which the IC50 is over 50 µM.
For the molecule `CC(=O)N1N=C(c2ccccc2C)CC1c1ccccc1` (configuration not stated), the IC50 stood at 46.2 µM.
